In ChEMBL document CHEMBL1124493, “Synthesis and tumor uptake of 5-82Br- and 5-131I-labeled 5-halo-1-(2-fluoro-2-deoxy-beta-D-ribofuranosyl)uracils” (J Med Chem, 1989):

Legend:
Mus musculus [1] = assay: Biodistribution of intravenously injected [82Br]-labeled compound in bone of BDF1 female mice bearing subcutaneous Lewis lung carcinoma after 0.25 hours; assay type: ADME, organism-based, Bone element; settings: in vivo, iv
Summary of the method: (§1)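 82Br-labeled nucleoside given intravenously to female BDF1 mice bearing subcutaneous Lewis lung carcinoma, at 47-130 μg carrying 20-60 kBq. Mice sacrificed at each time point. Wet-weighed tissues γ-counted. Values are percent injected dose per gram wet tissue, mean ± SD, n = 6.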

Mus musculus [2] = assay: Biodistribution of intravenously injected [82Br]-labeled compound in stomach of BDF1 female mice bearing subcutaneous Lewis lung carcinoma after 2 hours; assay type: ADME, organism-based; settings: in vivo, iv
Mus musculus [3] = assay: Biodistribution of intravenously injected [82Br]-labeled compound in heart of BDF1 female mice bearing subcutaneous Lewis lung carcinoma after 1 hours; assay type: ADME, organism-based; settings: in vivo, iv
Summary of the method: (§2)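 Female BDF1 mice with subcutaneous Lewis lung carcinoma given an iv injection of [82Br]-labelled nucleoside, 47-130 μg carrying 20-60 kBq 82Br. Tissues were excised, weighed wet and γ-counted. Values are percent injected dose per gram of wet tissue, mean ± standard deviation of six animals, with organ-to-tumour ratios derived.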

Mus musculus [4] = assay: Biodistribution of intravenously injected [82Br]-labeled compound in lung of BDF1 female mice bearing subcutaneous Lewis lung carcinoma after 2 hours; assay type: ADME, organism-based; settings: in vivo, iv; summary of the method: as §2
Mus musculus [5] = assay: Biodistribution of intravenously injected [82Br]-labeled compound in bone of BDF1 female mice bearing subcutaneous Lewis lung carcinoma after 2 hours; assay type: ADME, organism-based, Bone element; settings: in vivo, iv; summary of the method: as §1
Mus musculus [6] = assay: Biodistribution of intravenously injected [82Br]-labeled compound in gut of BDF1 female mice bearing subcutaneous Lewis lung carcinoma after 1 hours; assay type: ADME, organism-based; settings: in vivo, iv; summary of the method: as §1
Mus musculus [7] = assay: Biodistribution of intravenously injected [82Br]-labeled compound in skin of BDF1 female mice bearing subcutaneous Lewis lung carcinoma after 2 hours; assay type: ADME, organism-based, Zone of skin; settings: in vivo, iv; summary of the method: as §2
Mus musculus [8] = assay: Biodistribution of intravenously injected [82Br]-labeled compound in liver of BDF1 female mice bearing subcutaneous Lewis lung carcinoma after 0.50 hours; assay type: ADME, organism-based; settings: in vivo, iv, 0.5 h; summary of the method: as §2
Mus musculus [9] = assay: Biodistribution of intravenously injected [82Br]-labeled compound in kidney of BDF1 female mice bearing subcutaneous Lewis lung carcinoma after 4 hours; assay type: ADME, organism-based; settings: in vivo, iv; summary of the method: as §2
Mus musculus [10] = assay: Biodistribution of intravenously injected [82Br]-labeled compound in lung of BDF1 female mice bearing subcutaneous Lewis lung carcinoma after 1 hours; assay type: ADME, organism-based; settings: in vivo, iv; summary of the method: as §2
Mus musculus [11] = assay: Biodistribution of intravenously injected [82Br]-labeled compound in kidney of BDF1 female mice bearing subcutaneous Lewis lung carcinoma after 2 hours; assay type: ADME, organism-based; settings: in vivo, iv; summary of the method: as §2
Mus musculus [12] = assay: Biodistribution of intravenously injected [82Br]-labeled compound in heart of BDF1 female mice bearing subcutaneous Lewis lung carcinoma after 8 hours; assay type: ADME, organism-based; settings: in vivo, iv; summary of the method: as §2
Mus musculus [13] = assay: Biodistribution of intravenously injected [82Br]-labeled compound in lung of BDF1 female mice bearing subcutaneous Lewis lung carcinoma after 0.25 hours; assay type: ADME, organism-based; settings: in vivo, iv; summary of the method: as §2
Mus musculus [14] = assay: Biodistribution of intravenously injected [82Br]-labeled compound in lung of BDF1 female mice bearing subcutaneous Lewis lung carcinoma after 8 hours; assay type: ADME, organism-based; settings: in vivo, iv; summary of the method: as §2
Mus musculus [15] = assay: Biodistribution of intravenously injected [82Br]-labeled compound in muscle of BDF1 female mice bearing subcutaneous Lewis lung carcinoma after 2 hours; assay type: ADME, organism-based, Muscle tissue; settings: in vivo, iv; summary of the method: as §2
Mus musculus [16] = assay: Biodistribution of intravenously injected [82Br]-labeled compound in spleen of BDF1 female mice bearing subcutaneous Lewis lung carcinoma after 4 hours; assay type: ADME, organism-based; settings: in vivo, iv
Mus musculus [17] = assay: Biodistribution of intravenously injected [82Br]-labeled compound in stomach of BDF1 female mice bearing subcutaneous Lewis lung carcinoma after 24 hours; assay type: ADME, organism-based; settings: in vivo, iv
Mus musculus [18] = assay: Biodistribution of intravenously injected [82Br]-labeled compound in stomach of BDF1 female mice bearing subcutaneous Lewis lung carcinoma after 8 hours; assay type: ADME, organism-based; settings: in vivo, iv
Mus musculus [19] = species: Mus musculus; assay: Urinary [131I]- compound observed in BDF1 female mice bearing lewis lung tumor after 6-7 hr of injected [131I]-compound; assay type: functional, tissue-based; settings: Urine
Mus musculus [20] = assay: Biodistribution of intravenously injected [131I]-labeled compound in spleen of BDF1 female mice bearing subcutaneous Lewis lung carcinoma after 2 hours; assay type: ADME, organism-based; settings: in vivo, iv
Summary of the method: (§3)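 Female BDF1 mice with subcutaneous Lewis lung carcinoma given i.v. 0.5-1.8 μg of 131I-labeled nucleoside (55-110 kBq). Killed at set times. Tissues weighed wet and γ-counted. Radioactivity expressed as percent injected dose per gram wet tissue, mean ± SD of six animals.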

Mus musculus [21] = assay: Biodistribution of intravenously injected [131I]-labeled compound in liver of BDF1 female mice bearing subcutaneous Lewis lung carcinoma after 8 hours; assay type: ADME, organism-based; settings: in vivo, iv
Summary of the method: (§4)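 Female BDF1 mice bearing subcutaneous Lewis lung carcinoma received a single intravenous dose of 0.5-1.8 μg of the 131I-labeled nucleoside (55-110 kBq). They were sacrificed at set times, and tissues were weighed wet and γ-counted. Activity is expressed as percent of injected dose per gram of wet tissue, given as mean ± standard deviation for six animals.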

Mus musculus [22] = assay: Biodistribution of intravenously injected [131I]-labeled compound in kidney of BDF1 female mice bearing subcutaneous Lewis lung carcinoma after 24 hours; assay type: ADME, organism-based; settings: in vivo, iv; summary of the method: as §4
Mus musculus [23] = assay: Biodistribution of intravenously injected [131I]-labeled compound in kidney of BDF1 female mice bearing subcutaneous Lewis lung carcinoma after 0.5 hours; assay type: ADME, organism-based; settings: in vivo, iv; summary of the method: as §4
Mus musculus [24] = assay: Biodistribution of intravenously injected [131I]-labeled compound in liver of BDF1 female mice bearing subcutaneous Lewis lung carcinoma after 0.25 hours; assay type: ADME, organism-based; settings: in vivo, iv; summary of the method: as §4
Mus musculus [25] = assay: Biodistribution of intravenously injected [131I]-labeled compound in lung of BDF1 female mice bearing subcutaneous Lewis lung carcinoma after 0.5 hours; assay type: ADME, organism-based; settings: in vivo, iv; summary of the method: as §4
Mus musculus [26] = assay: Biodistribution of intravenously injected [131I]-labeled compound in lung of BDF1 female mice bearing subcutaneous Lewis lung carcinoma after 2 hours; assay type: ADME, organism-based; settings: in vivo, iv; summary of the method: as §4
Mus musculus [27] = assay: Biodistribution of intravenously injected [131I]-labeled compound in blood of BDF1 female mice bearing subcutaneous Lewis lung carcinoma after 8 hours; assay type: ADME, organism-based; settings: in vivo, iv; summary of the method: as §4
Mus musculus [28] = assay: Biodistribution of intravenously injected [131I]-labeled compound in spleen of BDF1 female mice bearing subcutaneous Lewis lung carcinoma after 8 hours; assay type: ADME, organism-based; settings: in vivo, iv; summary of the method: as §3
Mus musculus [29] = species: Mus musculus; assay: Urinary [131I]5-iodouracil observed in BDF1 female mice bearing lewis lung tumor after 0-0.5 hr of injected [131I]-compound; assay type: functional, tissue-based; settings: Urine
Mus musculus [30] = species: Mus musculus; assay: Urinary [131I]- compound observed in BDF1 female mice bearing lewis lung tumor after 2-3 hr of injected [131I]-compound; assay type: functional, tissue-based; settings: Urine
Mus musculus [31] = assay: Biodistribution of intravenously injected [131I]-labeled compound in lung of BDF1 female mice bearing subcutaneous Lewis lung carcinoma after 8 hours; assay type: ADME, organism-based; settings: in vivo, iv; summary of the method: as §4
Mus musculus [32] = assay: Biodistribution of intravenously injected [131I]-labeled compound in kidney of BDF1 female mice bearing subcutaneous Lewis lung carcinoma after 4 hours; assay type: ADME, organism-based; settings: in vivo, iv; summary of the method: as §4
Mus musculus [33] = assay: Biodistribution of intravenously injected [131I]-labeled compound in lung of BDF1 female mice bearing subcutaneous Lewis lung carcinoma after 4 hours; assay type: ADME, organism-based; settings: in vivo, iv; summary of the method: as §4
Mus musculus [34] = assay: Biodistribution of intravenously injected [131I]-labeled compound in skin of BDF1 female mice bearing subcutaneous Lewis lung carcinoma after 0.25 hours; assay type: ADME, organism-based, Zone of skin; settings: in vivo, iv; summary of the method: as §3
Mus musculus [35] = assay: Biodistribution of intravenously injected [131I]-labeled compound in heart of BDF1 female mice bearing subcutaneous Lewis lung carcinoma after 2 hours; assay type: ADME, organism-based; settings: in vivo, iv; summary of the method: as §4
Mus musculus [36] = assay: Biodistribution of intravenously injected [131I]-labeled compound in gut of BDF1 female mice bearing subcutaneous Lewis lung carcinoma after 0.50 hours; assay type: ADME, organism-based; settings: in vivo, iv, 0.5 h; summary of the method: as §4
Mus musculus [37] = assay: Biodistribution of intravenously injected [131I]-labeled compound in kidney of BDF1 female mice bearing subcutaneous Lewis lung carcinoma after 2 hours; assay type: ADME, organism-based; settings: in vivo, iv; summary of the method: as §4
Mus musculus [38] = assay: Biodistribution of intravenously injected [131I]-labeled compound in skin of BDF1 female mice bearing subcutaneous Lewis lung carcinoma after 2 hours; assay type: ADME, organism-based, Zone of skin; settings: in vivo, iv; summary of the method: as §3

O=c1[nH]c(=O)n([C@H]2O[C@@H](CO)[C@H](O)[C@H]2F)cc1Br
Injected dose/g (Mus musculus [1]): 0.52%
Injected dose/g (Mus musculus [2]): 0.52%
Injected dose/g (Mus musculus [3]): 0.44%
Injected dose/g (Mus musculus [4]): 0.54%
Injected dose/g (Mus musculus [5]): 0.26%
Injected dose/g (Mus musculus [6]): 0.42%
Injected dose/g (Mus musculus [7]): 0.39%
Injected dose/g (Mus musculus [8]): 0.65%
Injected dose/g (Mus musculus [9]): 0.48%
Injected dose/g (Mus musculus [10]): 0.52%
Injected dose/g (Mus musculus [11]): 0.71%
Injected dose/g (Mus musculus [12]): 0.45%
Injected dose/g (Mus musculus [13]): 1.7%
Injected dose/g (Mus musculus [14]): 0.46%
Injected dose/g (Mus musculus [15]): 0.19%
Injected dose/g (Mus musculus [16]): 0.28%
Injected dose/g (Mus musculus [17]): 0.34%
Injected dose/g (Mus musculus [18]): 0.53%

O=c1[nH]c(=O)n([C@@H]2O[C@H](CO)[C@@H](O)[C@H]2F)cc1I
Radioactive constituents (Mus musculus [19]): 60.2%
Injected dose/g (Mus musculus [20]): 1.8%
Injected dose/g (Mus musculus [21]): 1.4%
Injected dose/g (Mus musculus [22]): 0.14%
Injected dose/g (Mus musculus [23]): 18.5%
Injected dose/g (Mus musculus [24]): 5.3%
Injected dose/g (Mus musculus [25]): 7.5%
Injected dose/g (Mus musculus [26]): 5.1%
Injected dose/g (Mus musculus [27]): 4.1%
Injected dose/g (Mus musculus [28]): 1%
Radioactive constituents (Mus musculus [29]): 1.8%
Radioactive constituents (Mus musculus [30]): 82.8%
Injected dose/g (Mus musculus [31]): 2.6%
Injected dose/g (Mus musculus [32]): 7.3%
Injected dose/g (Mus musculus [33]): 4.5%
Injected dose/g (Mus musculus [34]): 5.2%
Injected dose/g (Mus musculus [35]): 5.7%
Injected dose/g (Mus musculus [36]): 2.8%
Injected dose/g (Mus musculus [37]): 8.5%
Injected dose/g (Mus musculus [38]): 3.2%
